# Measurements from the RNAGym collection of RNA variant scans (doi:10.1126/science.aae0568).
# Fewer inactive variants are shown than the library holds.
# B1: tRNA (parent)
# chain: GUUCCGUUGGCGUAAUGGUAACGCGUCUCCCUCCUAAGGAGAAGACUGCGGGUUCGAGUCCCGUACGGAACG
# Variants of: B1
# Assay: yeast fitness relative to wild type (ratio to wild type); higher = fitter; tRNA-Arg(CCU), competitive growth, 37 C, YPD
# How it was run: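 The tRNA-Arg(CCU) gene variants were made by chemical synthesis with a 3% per-site mutation rate at 69 sites and inserted at the native genomic locus of Saccharomyces cerevisiae. After pooling, the strains were competed in YPD at 37°C for 24 hours in six parallel replicates. Gene amplicons from the start population and each end population were read by 100-nucleotide paired-end sequencing, and Darwinian fitness relative to wild type was taken from genotype frequency changes. Genotypes needed ≥ 100 starting reads, and estimates < 0.5 were set to 0.5.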
row,Variant,yeast fitness
1,C24G U47C G68C A70C,≤ 0.5
2,G17A C46U G51C,0.647
3,A15G U16C,0.927
4,U7C C55A G67A,≤ 0.5
5,U2G C11U,0.824
6,C30G C33U G58C,0.574
7,C4G G23C G67C,≤ 0.5
8,C5G U13G C24G,≤ 0.5
9,A14G C24A G25A C31A,≤ 0.5
10,A15G G39C U54C C55U,≤ 0.5
11,U8A U16A G23A C34U G39A G58C,0.559
12,A21G C22G C29G,≤ 0.5
13,C11U C46A,1.03
14,C33A A42G U54C C62U,0.637
15,A42C C66A,0.688
16,U32A A70G,0.841
17,A21U G39C U47A,0.512
18,G17A C29U C49A C62U,≤ 0.5
19,A40C G41C G67C,≤ 0.5
20,C5U A15C G18A U35C A42G,≤ 0.5
21,U2G A21C C22G,0.541
22,G12A A21G C31A A65U A70U,≤ 0.5
23,C5G C22G,0.652
24,G23A A36U G39C,0.518

row,Variant,yeast fitness
1,G12A C62U A70G,0.69
2,C22G G38C C55G,≤ 0.5
3,A20G C27A C46G U53A C60G G67C,≤ 0.5
4,U2C U8A A36U,≤ 0.5
5,A14C A45U G48A A69U,≤ 0.5
6,G17A A20G C34A A40G C66U,≤ 0.5
7,G12A U32C,0.914
8,C4U C33G C34G G51C U54C,0.561
9,G44C C46A G56C,0.543
10,C22U C27U G56A,0.51
11,A21U C27G C61U,≤ 0.5
12,G18C C24G C49G C61U,≤ 0.5
13,G17C A36U G48C U54C C60A U64G,≤ 0.5
14,U7C A20G U32G,≤ 0.5
15,C11A A42U G44C U54A C62U A65G,≤ 0.5
16,U13C G48C,0.906
17,C4G G17A A70G,0.567
18,C33A A37C G63A,≤ 0.5
19,G38C C66G G67U,≤ 0.5
20,G51C A57U,0.691
21,C29A A42C,0.662
22,C22A A42C,0.635
23,C5G C11U A37C C49U,0.609
24,G9U,0.955

row,Variant,yeast fitness
1,C46G G50C,0.949
2,U8G C22U A69U,0.731
3,C29G C30G C49A,0.839
4,C46G A70G,1.03
5,G41A U47A A70G,0.571
6,A14G C27G C34G A37U C61G,≤ 0.5
7,U16G G39A C61G,≤ 0.5
8,C4G G58A U64A,≤ 0.5
9,C5G U13A C31G G50A A65G,≤ 0.5
10,A21C U32C C46U C66U,0.585
11,A15U A20G G41C C60U G67A,≤ 0.5
12,C5U A20C C31A C34G A57G A65U,0.593
13,C49G G56C A70U,0.55
14,A40C C61A A65U,0.625
15,A21G C33U G44C A70C,≤ 0.5
16,U2C C49U C62U,0.521
17,G23C G58C,0.669
18,U26A U47G C49G A69C,≤ 0.5
19,C27G A37G A57C G68C A69C,≤ 0.5
20,C5U U19G A21U C29G,≤ 0.5
21,U3C U32A G41A C46U,≤ 0.5
22,C11G A37C C46G G48A,≤ 0.5
23,G6A A42G G50C,0.62
24,A20G C24G G44C,0.784

row,Variant,yeast fitness
1,C27U A43C G68U,0.612
2,U3A C62U,0.961
3,A15G A21G C55G,≤ 0.5
4,G18A A20U C27G,0.526
5,G10A A15G A65U,0.702
6,U2C C29U C31G U35A,≤ 0.5
7,G9C U32G A70C,≤ 0.5
8,C4U G9A A40U,1.05
9,U16G C22G A70G,0.767
10,G9A A15G A20U U28C,0.551
11,A15U G25C C61G,≤ 0.5
12,C11G A15U C34A A42C G48A C55U,≤ 0.5
13,U2G C24G C31U G67C,≤ 0.5
14,U8G G12A G44A,0.566
15,C5U C29A U35G C46U U54G,≤ 0.5
16,U3C G39C A43G G44C A45U C49G G67C,≤ 0.5
17,U26C A45U U53A U59A,0.512
18,G6A C33A A37C G58A C66U G67U,≤ 0.5
19,C5G C31U A36C G38A G50A,≤ 0.5
20,G25A C31U G38C,0.881
21,G48C G67U A69C,0.507
22,C4A C11G A40U A45U,≤ 0.5
23,U3A A20G A36C G51C,≤ 0.5
24,U7G G23C C30G A36U C61U,≤ 0.5

row,Variant,yeast fitness
1,C4G G48C G67C,0.542
2,C4U G10A C34G A40G U64C,≤ 0.5
3,G44U C55G,≤ 0.5
4,U2C G52A,0.75
5,U13A C24U C30A C60U,≤ 0.5
6,A15U A20C C34A G68C,≤ 0.5
7,A15G U16C A20C A21U U26C,≤ 0.5
8,A21U C24A A69C,≤ 0.5
9,U53C A69U,0.997
10,G12C G18C G41A A43G G48A,≤ 0.5
11,G6A A45U C49U,0.564
12,U7C C49U U54C,0.508
13,C11G A14U G17A A36G G41A,0.582
14,A65U A69U,0.967
15,A36C G56C C66U,≤ 0.5
16,C24U C27U A40G G44A G50C,≤ 0.5
17,A20C U53G,0.623
18,A14G A21G C27U A45C G48C C61G,≤ 0.5
19,G23A C30U U53A,≤ 0.5
20,U2G A21G U47C A69C,≤ 0.5
21,G9C A36C C61A,0.616
22,C11A C33G,0.654
23,C4U C22U C31U C60G,0.545
24,U7C G67A A70U,≤ 0.5

row,Variant,yeast fitness
1,C24U U35C C66U,≤ 0.5
2,C11A C22G C34A G41A A70U,≤ 0.5
3,G67U A69C,0.795
4,U13A U28A,0.772
5,U2C C29U G38C A43U U53G G63C,≤ 0.5
6,A15G U54A C62U,≤ 0.5
7,A42C U53A,0.626
8,C29G G52C,≤ 0.5
9,U3A C11A C29U A57C,≤ 0.5
10,U26C G67C,0.833
11,C4G G39A A65U,0.576
12,A21C C29U,0.824
13,U13A C24A C60U,≤ 0.5
14,A20C C24G A69U,≤ 0.5
15,A14C C60A,0.589
16,C30G A42U C61A,0.639
17,A14U C33A,0.629
18,C24U C30U A57G C66U,0.538
19,G18C G50A U59C,≤ 0.5
20,U16A C34A A40U G44A G63A,≤ 0.5
21,G17C C34A A57C,0.561
22,U28A U32C A70G,0.604
23,U16A A40C C55A C66A,≤ 0.5
24,C22G C31G A69C,0.566

row,Variant,yeast fitness
1,C22U G38A G67C,≤ 0.5
2,C29G C33U U47A G58A,≤ 0.5
3,C11A U16C G18C A45C A57C C62U,≤ 0.5
4,U35A G52A U59C C66A G67A,≤ 0.5
5,A15U U19A A20G A40U A43U C60G C62U G68C,≤ 0.5
6,U3C C5A C11G A20U G25C G56A G58A G67C,≤ 0.5
7,A40C A69U,0.843
8,C5U U28G C49A,≤ 0.5
9,C5A C30G C31G U32C G63A,≤ 0.5
10,A21G A36G,0.954
11,C4U U32A G58C,0.592
12,A20G C34U A43C A57U G58A C62G,≤ 0.5
13,A45C G68A,0.838
14,C5G G18A A42C A45C,≤ 0.5
15,A20G A21U C31U A45C C49U A65C,≤ 0.5
16,C24U A43U,1.01
17,U19A G68U,0.857
18,C29U C30U U32C C55G G58A U64A,≤ 0.5
19,A14U C31G C61G A69G,≤ 0.5
20,U3A C24U G39A,≤ 0.5
21,C34G G58C A65U,≤ 0.5
22,C4A C5U G17A G52C,0.581
23,G12A C49A G51A,≤ 0.5
